{
  "source": "ChEMBL document CHEMBL2177069",
  "about": "“Novel peptidomimetic compounds containing redox active chalcogens and quinones as potential anticancer agents” (Eur J Med Chem, 2012)",
  "key": {"Saccharomyces cerevisiae [1]": {"test_system": "Saccharomyces cerevisiae", "test": "Growth inhibition of GSH2-deficient Saccharomyces cerevisiae YOL049W mutant at 20 ug/disc after 24 to 48 hrs by agar diffusion assay", "format": "functional", "settings": "read-out: DIZ", "how_it_was_run": "(§1)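 S. cerevisiae deletion mutants or wild type grown on YPD, seeded into liquid agar medium at an optical density of 0.1. 6 mm paper discs soaked with methanolic compound solution were placed on the plates and incubated at 30 °C. Growth was checked after 1 and 2 days, and the inhibition zone diameter was recorded in mm.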"}, "Saccharomyces cerevisiae [2]": {"test_system": "Saccharomyces cerevisiae", "test": "Growth inhibition of GTT2-deficient Saccharomyces cerevisiae YLL060C mutant at 20 ug/disc after 24 to 48 hrs by agar diffusion assay", "format": "functional", "settings": "read-out: DIZ", "how_it_was_run": "as §1"}, "Saccharomyces cerevisiae [3]": {"test_system": "Saccharomyces cerevisiae", "test": "Growth inhibition of POS5-deficient Saccharomyces cerevisiae YPL188W mutant at 20 ug/disc after 24 to 48 hrs by agar diffusion assay", "format": "functional", "settings": "read-out: DIZ", "how_it_was_run": "as §1"}, "Saccharomyces cerevisiae [4]": {"test_system": "Saccharomyces cerevisiae", "test": "Growth inhibition of PST2-deficient Saccharomyces cerevisiae YDR032C mutant at 20 ug/disc 24 to 48 hrs by agar diffusion assay", "format": "functional", "settings": "read-out: DIZ", "how_it_was_run": "as §1"}, "Saccharomyces cerevisiae [5]": {"test_system": "Saccharomyces cerevisiae", "test": "Growth inhibition of SOD2-deficient Saccharomyces cerevisiae YHR008C mutant at 20 ug/disc 24 to 48 hrs by agar diffusion assay", "format": "functional", "settings": "read-out: DIZ", "how_it_was_run": "as §1"}, "A498 [6]": {"test_system": "A498", "test": "Cytotoxicity against human A498 cells after 24 hrs by MTT assay", "format": "functional, cell-based", "settings": "A498, 24 h", "how_it_was_run": "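MTT assay. Cells were seeded at 50,000 cells/mL in medium with 10% fetal calf serum and grown for two days at 37 °C, 10% CO2. Serial dilutions of compound were then added for 24 h. MTT was added (final 0.5 mg/mL) for 2 h, and the formazan was pelleted, washed, dissolved in isopropanol with 0.4% HCl and read at 590 nm. IC50 is the concentration giving 50% of untreated-control absorbance, taken from dose-response curves; mean of two parallel experiments.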"}, "MDA-MB-468": {"test_system": "MDA-MB-468", "test": "Cytotoxicity against human MDA-MB-468 cells", "format": "functional"}, "T47D": {"test_system": "T47D", "test": "Cytotoxicity against human T47D cells", "format": "functional"}, "BT-549": {"test_system": "BT-549", "test": "Cytotoxicity against human BT549 cells", "format": "functional"}, "MDA-MB-231": {"test_system": "MDA-MB-231", "test": "Cytotoxicity against human MDA-MB-231 cells", "format": "functional"}, "MCF7": {"test_system": "MCF7", "test": "Cytotoxicity against human MCF7 cells", "format": "functional"}, "UO-31": {"test_system": "UO-31", "test": "Cytotoxicity against human UO31 cells", "format": "functional"}, "TK-10": {"test_system": "TK-10", "test": "Cytotoxicity against human TK10 cells", "format": "functional"}, "A498 [7]": {"test_system": "A498", "test": "Cytotoxicity against human A498 cells", "format": "functional"}, "[8]": {"test": "Cytotoxicity against human 786-O cells", "format": "functional"}, "SK-OV-3": {"test_system": "SK-OV-3", "test": "Cytotoxicity against human SKOV3 cells", "format": "functional"}, "OVCAR-8": {"test_system": "OVCAR-8", "test": "Cytotoxicity against human OVCAR8 cells", "format": "functional"}, "NCI/ADR-RES": {"test_system": "NCI/ADR-RES", "test": "Cytotoxicity against human NCI/ADR-RES cells", "format": "functional"}, "OVCAR-4": {"test_system": "OVCAR-4", "test": "Cytotoxicity against human OVCAR4 cells", "format": "functional"}, "OVCAR-3": {"test_system": "OVCAR-3", "test": "Cytotoxicity against human OVCAR3 cells", "format": "functional"}, "SK-MEL-2": {"test_system": "SK-MEL-2", "test": "Cytotoxicity against human SK-MEL-2 cells", "format": "functional"}, "Malme-3M": {"test_system": "Malme-3M", "test": "Cytotoxicity against human MALME-3M cells", "format": "functional"}},
  "data": [
    {"smiles": "CC1=C(SCCC(=O)OC(C[Se]C2=C(C)C(=O)c3ccccc3C2=O)C(=O)NCCCCCC(=O)OCc2ccccc2)C(=O)c2ccccc2C1=O", "note": "(centres undefined)", "values": [
      {"measurement": "zone of inhibition at 20 µg/disc", "setting": "Saccharomyces cerevisiae [1]", "value": 10, "unit": "mm"},
      {"measurement": "zone of inhibition at 20 µg/disc", "setting": "Saccharomyces cerevisiae [2]", "value": 12, "unit": "mm"},
      {"measurement": "zone of inhibition at 20 µg/disc", "setting": "Saccharomyces cerevisiae [3]", "value": 10, "unit": "mm"},
      {"measurement": "zone of inhibition at 20 µg/disc", "setting": "Saccharomyces cerevisiae [4]", "value": 11, "unit": "mm"},
      {"measurement": "zone of inhibition at 20 µg/disc", "setting": "Saccharomyces cerevisiae [5]", "value": 15, "unit": "mm"},
      {"measurement": "IC50", "setting": "A498 [6]", "value": 5, "unit": "µM"},
      {"measurement": "GI50", "setting": "MDA-MB-468", "value": 3.02, "unit": "µM"},
      {"measurement": "LC50", "setting": "MDA-MB-468", "value": 37.2, "unit": "µM"},
      {"measurement": "TGI", "setting": "MDA-MB-468; read-out: pTGI (converted)", "value": 8.51, "unit": "µM"},
      {"measurement": "GI50", "setting": "T47D", "value": 17.8, "unit": "µM"},
      {"measurement": "LC50", "setting": "T47D", "value": "> 100", "unit": "µM"},
      {"measurement": "TGI", "setting": "T47D; read-out: pTGI (converted)", "value": 51.3, "unit": "µM"},
      {"measurement": "GI50", "setting": "BT-549", "value": 3.8, "unit": "µM"},
      {"measurement": "LC50", "setting": "BT-549", "value": 36.3, "unit": "µM"},
      {"measurement": "TGI", "setting": "BT-549; read-out: pTGI (converted)", "value": 12.9, "unit": "µM"},
      {"measurement": "GI50", "setting": "MDA-MB-231", "value": 6.76, "unit": "µM"},
      {"measurement": "LC50", "setting": "MDA-MB-231", "value": 55, "unit": "µM"},
      {"measurement": "TGI", "setting": "MDA-MB-231; read-out: pTGI (converted)", "value": 21.9, "unit": "µM"},
      {"measurement": "GI50", "setting": "MCF7", "value": 4.79, "unit": "µM"},
      {"measurement": "LC50", "setting": "MCF7", "value": "> 100", "unit": "µM"},
      {"measurement": "TGI", "setting": "MCF7; read-out: pTGI (converted)", "value": 29.5, "unit": "µM"},
      {"measurement": "GI50", "setting": "UO-31", "value": 2.51, "unit": "µM"},
      {"measurement": "LC50", "setting": "UO-31", "value": 50.1, "unit": "µM"},
      {"measurement": "TGI", "setting": "UO-31; read-out: pTGI (converted)", "value": 15.1, "unit": "µM"},
      {"measurement": "GI50", "setting": "TK-10", "value": 13.8, "unit": "µM"},
      {"measurement": "LC50", "setting": "TK-10", "value": 53.7, "unit": "µM"},
      {"measurement": "TGI", "setting": "TK-10; read-out: pTGI (converted)", "value": 26.9, "unit": "µM"},
      {"measurement": "GI50", "setting": "A498 [7]", "value": 12, "unit": "µM"},
      {"measurement": "LC50 (50% lethal concentration)", "setting": "A498 [7]", "value": "> 100", "unit": "µM"},
      {"measurement": "TGI", "setting": "A498 [7]; read-out: pTGI (converted)", "value": "> 100", "unit": "µM"},
      {"measurement": "GI50", "setting": "[8]; 786-0", "value": 4.68, "unit": "µM"},
      {"measurement": "LC50", "setting": "[8]; 786-0", "value": 38, "unit": "µM"},
      {"measurement": "TGI", "setting": "[8]; 786-0, read-out: pTGI (converted)", "value": 14.1, "unit": "µM"},
      {"measurement": "GI50", "setting": "SK-OV-3", "value": 7.08, "unit": "µM"},
      {"measurement": "LC50", "setting": "SK-OV-3", "value": 44.7, "unit": "µM"},
      {"measurement": "TGI", "setting": "SK-OV-3; read-out: pTGI (converted)", "value": 19.5, "unit": "µM"},
      {"measurement": "GI50", "setting": "OVCAR-8", "value": 4.17, "unit": "µM"},
      {"measurement": "LC50", "setting": "OVCAR-8", "value": 50.1, "unit": "µM"},
      {"measurement": "TGI", "setting": "OVCAR-8; read-out: pTGI (converted)", "value": 15.1, "unit": "µM"},
      {"measurement": "GI50", "setting": "NCI/ADR-RES", "value": 4.57, "unit": "µM"},
      {"measurement": "CC50", "setting": "NCI/ADR-RES; read-out: pLC50 (the source's name) (converted)", "value": 81.3, "unit": "µM"},
      {"measurement": "TGI", "setting": "NCI/ADR-RES; read-out: pTGI (converted)", "value": 18.2, "unit": "µM"},
      {"measurement": "GI50", "setting": "OVCAR-4", "value": 12.3, "unit": "µM"},
      {"measurement": "LC50", "setting": "OVCAR-4", "value": 51.3, "unit": "µM"},
      {"measurement": "TGI", "setting": "OVCAR-4; read-out: pTGI (converted)", "value": 25.1, "unit": "µM"},
      {"measurement": "GI50", "setting": "OVCAR-3", "value": 5.01, "unit": "µM"},
      {"measurement": "LC50", "setting": "OVCAR-3", "value": 42.7, "unit": "µM"},
      {"measurement": "TGI", "setting": "OVCAR-3; read-out: pTGI (converted)", "value": 18.2, "unit": "µM"},
      {"measurement": "GI50", "setting": "SK-MEL-2", "value": 5.5, "unit": "µM"},
      {"measurement": "LC50", "setting": "SK-MEL-2", "value": 52.5, "unit": "µM"},
      {"measurement": "TGI", "setting": "SK-MEL-2; read-out: pTGI (converted)", "value": 19.1, "unit": "µM"},
      {"measurement": "GI50", "setting": "Malme-3M", "value": 2.09, "unit": "µM"},
      {"measurement": "LC50", "setting": "Malme-3M", "value": 56.2, "unit": "µM"},
      {"measurement": "TGI", "setting": "Malme-3M; read-out: pTGI (converted)", "value": 6.92, "unit": "µM"}
    ]}
  ]
}
